Experimental data taken from PMC11341722 (Nature Communications, 2024).
Like-named read-outs stand apart in the source and are kept apart here.

Experiments:
[1] = target: T1, B^0AT1 (SLC6A19) (Homo sapiens, UniProt Q695T7); assay: Optimized radioactive L-[14C]leucine uptake; type: cell-based
T1 sequence (Q695T7 1-634): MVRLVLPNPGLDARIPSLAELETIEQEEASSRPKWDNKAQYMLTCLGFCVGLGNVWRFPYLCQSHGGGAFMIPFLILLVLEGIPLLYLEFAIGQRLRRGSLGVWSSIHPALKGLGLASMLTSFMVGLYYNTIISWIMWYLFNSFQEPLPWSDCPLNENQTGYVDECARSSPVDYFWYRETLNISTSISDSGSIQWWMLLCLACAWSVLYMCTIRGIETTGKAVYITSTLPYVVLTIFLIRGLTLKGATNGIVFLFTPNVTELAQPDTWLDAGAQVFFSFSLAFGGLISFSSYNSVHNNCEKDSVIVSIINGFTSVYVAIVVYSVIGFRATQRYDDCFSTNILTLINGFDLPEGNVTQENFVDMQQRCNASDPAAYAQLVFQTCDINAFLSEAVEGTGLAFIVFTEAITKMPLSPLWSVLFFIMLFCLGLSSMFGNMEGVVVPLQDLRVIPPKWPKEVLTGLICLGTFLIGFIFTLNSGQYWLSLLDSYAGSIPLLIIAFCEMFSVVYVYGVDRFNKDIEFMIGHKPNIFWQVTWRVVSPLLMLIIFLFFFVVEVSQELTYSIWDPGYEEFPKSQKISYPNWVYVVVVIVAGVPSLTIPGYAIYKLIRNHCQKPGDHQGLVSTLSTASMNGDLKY
T1 sequence (Q9HBJ8 15-222 partner): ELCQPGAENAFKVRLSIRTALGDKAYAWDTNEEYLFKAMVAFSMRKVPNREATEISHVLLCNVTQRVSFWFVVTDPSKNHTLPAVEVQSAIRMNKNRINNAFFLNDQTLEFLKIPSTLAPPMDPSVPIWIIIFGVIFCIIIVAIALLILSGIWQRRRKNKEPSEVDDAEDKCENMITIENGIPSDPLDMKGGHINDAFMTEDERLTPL

[2] = target: T1, B^0AT1 (SLC6A19); assay: FLIPR membrane potential transport assay in CHO-BC cells; type: cell-based; conditions: read-out: inhibition at 30 µM
How it was run: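 CHO cells (Flp-In) stably expressing B0AT1 with collectrin, passages <10, seeded at 60,000 cells/well overnight. Washed three times in HBSS + 5 mM glucose, pH 7.5. Preincubated 30 min at room temperature with test compound plus membrane-potential dye. Read fluorescence (ex 530/em 565 nm) every 10 s before and after adding L-leucine to 1.5 mM final, at room temperature.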

[3] = test system: B^0AT1; conditions: substrate; cited from earlier work
[4] = target: T1, B^0AT1 (SLC6A19); conditions: read-out: IC50 range of initially identified inhibitors; cited from earlier work

CCNC(=O)/C=C/c1cccc(Br)c1 [Cinromide, cinromide]
IC50 [1]: 0.8 ± 0.1 µM

Cc1cc(Cl)cc(C)c1OCC(=O)NC(C)C [JX8, 2-(4-chloro-2,6-dimethylphenoxy)-N-isopropylacetamide]
inhibition at 30 µM [2]: 8%

N[C@@H](Cc1c[nH]c2ccccc12)C(=O)O [L-tryptophan]
Vmax relative to that of L-methionine [3]: 10%

CS(=O)(=O)Nc1ccc([N+](=O)[O-])cc1Oc1ccccc1 [Nimesulide, nimesulide]
IC50 [4]: 10 to 100 µM

CN1[C@@H]2CC[C@H]1C[C@@H](OC(c1ccccc1)c1ccccc1)C2 [benztropine]
IC50 [4]: 10 to 100 µM
